Screening data from PubChem BioAssay.
Most compounds without a hit are left out; they make up all but 1.7% or so of the library.
CAL PDZ FP-1 – CAL PDZ peptide-binding inhibitors, primary screen, biochemical, fluorescence polarization, Cer-tagged CAL PDZ, HTS; purified CAL PDZ, TMR-peptide fluorescence polarization, 1 h; inhibition, % at 20 µM; actives 0.02% (n = 330,000); AID 504414, 2011;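 active = highest replicate inhibition of at least 40%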;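 note: plate controls were DMSO neutral control wells for no effect and unlabeled competitor peptide control wells for full effect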
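Material: tagged CAL PDZ domain; buffer or medium: 25 mM sodium phosphate pH 7.4, 150 mM NaCl, TCEP, IgG, Thesit; compound dosing: single point, 20 µM; schedule: 1 h incubation at room temperature before polarization reading; measured by: FP readout, S and P plane fluorescence; read-out basis: percent inhibition from loss of millipolarization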
ARNT TACC3 PPI – disruptors of ARNT/TACC3 protein interaction, primary screen, biochemical, AlphaScreen, single concentration. Transforming acidic coiled-coil-containing protein 3 (Homo sapiens), Q9Y6A5. AlphaScreen His-ARNT PAS-B/GST-TACC3 binding, luminescence; TACC3 fragment carries E629A point mutation. inhibition, % at 9.99 µM. actives 0.66% (n = 390,000);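 active = mean inhibition of replicates at least 50% and at least half of replicates each reaching 50%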;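 note: 0% = complete ARNT plus TACC3 wells and 100% = ARNT alone without TACC3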
CAL PDZ FP-2 – untagged CAL PDZ binding inhibitors, primary screen, biochemical, fluorescence polarization, HTS; Golgi-associated PDZ and coiled-coil motif-containing protein (Homo sapiens), Q9HD26; purified CAL PDZ, TMR-peptide fluorescence polarization, 1 h; inhibition, % at 24.9 µM; actives 0.92% (n = 300,000);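 active = mean inhibition of at least 30% with at least half of replicates also reaching 30%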;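 note: 0% = DMSO neutral control and 100% = excess unlabeled competitor peptide PRC23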
Rce1 inhib – yeast Rce1p protease inhibitors, primary screen, biochemical, fluorescence, cell-free homogeneous; yeast membranes, quenched prenylated peptide cleavage fluorescence; actives 0.27% (n = 290,000); calls only;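 active = fall in fluorescence gain of 50% or more versus controls, with final raw signal at or below 3038400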;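 note: plate controls were neutral control wells for no effect and wells lacking membranes for full effect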
Target sequence (Q03530 whole entry, looked up): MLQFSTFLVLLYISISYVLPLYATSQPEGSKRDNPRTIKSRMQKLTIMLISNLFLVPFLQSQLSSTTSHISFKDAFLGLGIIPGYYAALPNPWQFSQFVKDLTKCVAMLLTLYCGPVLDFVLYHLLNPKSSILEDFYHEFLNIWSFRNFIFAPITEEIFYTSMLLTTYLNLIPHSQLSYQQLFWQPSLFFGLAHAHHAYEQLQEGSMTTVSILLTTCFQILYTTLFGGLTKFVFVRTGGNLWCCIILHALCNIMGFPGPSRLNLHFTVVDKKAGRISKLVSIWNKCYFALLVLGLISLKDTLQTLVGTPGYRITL
AI-2 QS modul – Vibrio harveyi AI-2 quorum sensing modulators, primary screen, JMH597 strain, luminescence/OD600 ratio; Vibrio harveyi JMH597 AI-2 luminescence/OD600 ratio, 9 h; hits give low values; strain lacks LuxN and CqsS sensors; 0 = neutral-control median; actives 0.4% (n = 300,000); activity change, % at 7.5 µM; AID 2094, 2009; in the data active = activity change below about -75%, passing the limit was not always enough;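 note: luminescence divided by OD600 gain over 9 h not by final OD600 alone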
Active calls of the source: *; i = inactive; nt = no result given; + = active, no number.

SMILES	CAL PDZ FP-1	ARNT TACC3 PPI	CAL PDZ FP-2	Rce1 inhib	AI-2 QS modul
CCN1CCN(C(CNS(=O)(=O)c2ccccc2)c2ccccc2)CC1 (centres undefined)	0.2	-3.5	42.6*	i	4.4
NC(=NC(=O)c1ccccc1)N1CCN(C(c2ccccc2)c2ccccc2)CC1	0.3	-3.0	89.4*	i	24.5
O=S(=O)(NC1C2CC3CC(C2)CC1C3)c1ccccc1 (centres undefined)	0.0	3.3	nt	nt	nt
C(=N\Nc1nn[nH]n1)/c1ccccc1	0.5	7.6	-1.1	i	23.8
O=C(c1ccccc1)C(CCc1ccccn1)CCc1ccccn1	24.0	0.7	46.6*	nt	nt
CC(=O)Nc1ccc(S(=O)(=O)Nc2nc3ccccc3nc2Nc2ccc(C(=O)O)c(O)c2)cc1	1.3	39.9*	-1.4	nt	nt
COc1cc(N(C)C)ccc1C=c1c2ccccc2n2c1cc(-c1ccccc1)[n+]2C	37.9	40.8*	-14.7	nt	nt
Cc1ccc([N+](=O)[O-])cc1/C=N/Nc1nnnn1-c1ccccc1	0.3	9.9	-4.6	i	10.1
COc1ccc(C(C)(C)C)cc1NC(=O)COC(=O)CN1C(=O)NC2(CCCCC2C)C1=O (centres undefined)	0.1	1.9	52.5*	nt	nt
Cc1cc(C(=O)COC(=O)c2ccc(N)c([N+](=O)[O-])c2)c(C)n1-c1ccc2c(c1)OCO2	-2.5	8.5	-4.6	i	17.7
Cc1ccc2nc(Cl)cc(=O)n2c1	0.0	-10.8	-1.9	nt	nt
Cc1cnc(CNC(=O)c2ccc(OC3CCN(C(=O)C4CC4)CC3)cc2)cn1	-1.5	19.9	0.6	i	19.9
c1ccc(Cc2nc(-c3ccccn3)no2)cc1	1.2	8.5	-3.8	i	-47.9
COc1cc(C(=O)N2CCN(S(=O)(=O)c3cccs3)CC2)cc(OC)c1C	-0.7	-2.1	57.8*	i	25.3
COc1cc(-c2nc3ccccn3c2/N=C/c2cccc(F)c2)ccc1O	-3.0	-1.6	-7.2	i	7.0
COc1ccc(CC(=O)N2CCN(c3ccccc3)CC2)cc1	nt	-0.4	-2.2	i	3.4
Cc1ccc(NC(=O)CCn2c(=O)oc3ccccc32)c(C)c1	-0.7	4.2	48.5*	i	27.2
OC(c1ccccc1)C(NCCNCc1ccccc1)c1ccccc1 (centres undefined)	-0.4	3.4	164.9*	nt	nt
C[C@H](CO)N1C[C@H](C)[C@@H](CN(C)S(=O)(=O)c2cn(C)cn2)Oc2c(NC(=O)c3ccc(-c4nccs4)cc3)cccc2C1=O	nt	-4.1	nt	nt	nt
CCOc1ccccc1-n1c(SCC(N)=O)nnc1-c1ccc(O)cc1	-0.9	53.9*	8.8	i	1.1
Cc1cccc2cccnc12	-1.2	nt	-5.0	nt	nt
CN(C)c1ccc(O)c2c1CC1CC3C(N(C)C)C(=O)C(C(N)=O)=C(O)[C@@]3(O)C(=O)C1=C2O (some centres undefined)	0.7	39.8	-4.1	i	-120.2*
Cc1ccc(Cl)cc1N1CCN(S(=O)(=O)c2ccc(-c3ccc(=O)[nH]n3)o2)CC1	-2.2	-7.1	-0.5	i	30.3
COc1ccc(OC)c(NC(=O)C2CCCN(S(=O)(=O)c3c(C)noc3C)C2)c1 (centres undefined)	nt	0.5	-4.5	i	23.5
CC1CCN(c2ccc3nnc(CCC(=O)N4CCN(c5ccccc5F)CC4)n3n2)CC1	-3.1	3.3	-3.2	i	9.8
SMILES	CAL PDZ FP-1	ARNT TACC3 PPI	CAL PDZ FP-2	Rce1 inhib	AI-2 QS modul
O=C(Nc1ccccc1)n1ccc(-c2ccc(-n3ccnc3)cc2)n1	nt	nt	nt	+	14.6
c1ccc(-c2n[nH]c(-c3ccccn3)n2)cc1	-0.5	57.1*	nt	i	30.4
O=C(N/N=C/c1ccc(Br)s1)c1c[nH]c2ccccc12	-4.1	nt	-6.5	i	-77.5*
COc1cccc(NC(=O)CSc2nc3ccsc3c(=O)n2-c2ccc(C(=O)O)cc2)c1	-0.6	0.5	43.5*	i	4.1
CCc1cc(=O)oc2cc(C)cc(OCC(=O)NCCCn3ccnc3)c12	-1.6	-2.2	0.7	i	10.3
Cc1oc(-c2ccc(Cl)cc2)nc1CS(=O)CC(=O)NCc1ccco1 (centres undefined)	-2.5	-0.4	-1.3	+	nt
CCc1cccc(OCCn2ccnc2)c1	0.0	26.6	-7.5	i	3.9
COc1ccc2cc(C(=O)C3CCCN(C(=O)CCc4cnn(C)c4)C3)ccc2c1 (centres undefined)	-1.4	1.4	3.2	+	22.0
